Compound activity as filed in PubChem.
Hits are enriched below; roughly 3.5% of the tested compounds scored in any of these assays.
MrgX1 antag: blocks BAM8-22 activation of human MrgX1 receptor | Q96LB2 | MRGX1-HEK293 calcium flux, Fluo-4, BAM8-22 antagonism; active compounds read low | B-score at 10 µM | actives 1.3% (n = 310,000) | AID 588676;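 active = calcium-response B-score plate-corrected more than 3 library SD below zero, starting fluorescence within 5 deviations, no agonist response on first addition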;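 note: peak minus trough fluorescence over baseline after final BAM8-22 challenge near maximal dose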
Target sequence (Q96LB2 whole entry, looked up): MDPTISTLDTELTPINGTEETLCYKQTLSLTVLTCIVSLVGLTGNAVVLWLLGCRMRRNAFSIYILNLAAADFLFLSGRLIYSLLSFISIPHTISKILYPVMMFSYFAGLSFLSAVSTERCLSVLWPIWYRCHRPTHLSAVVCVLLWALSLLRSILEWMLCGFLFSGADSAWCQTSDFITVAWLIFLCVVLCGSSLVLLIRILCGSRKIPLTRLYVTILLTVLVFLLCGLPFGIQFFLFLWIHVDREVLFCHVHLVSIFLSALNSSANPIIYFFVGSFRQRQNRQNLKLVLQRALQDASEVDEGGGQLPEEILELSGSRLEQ
MrgX1 PAM: allosterically activates human MrgX1 receptor signaling | AID 588675 | Q96LB2 | actives 0.63% (n = 310,000) | B-score at 10 µM | MrgX1-HEK293, Fluo-4 calcium flux, FDSS; active compounds read high;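 active = plate-corrected calcium response at least 3 library SD above typical, normal starting fluorescence, not activating the receptor alone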;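 note: compound read alongside a low EC10 to EC30 dose of BAM8-22 agonist; peak minus trough fluorescence over baseline measured at the second addition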
MrgX1 ag: human MrgX1 receptor agonism, primary screen; MrgX1-HEK293 cells, Fluo-4 calcium fluorescence, agonist mode; active compounds read high; B-score at 10 µM; actives 0.44% (n = 310,000); AID 588627;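 active = calcium response B-score plate-corrected fluorescence ratio at least 3 library SD, with starting fluorescence B-score inside 5 SD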
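Material: MrgX1-expressing HEK293 cells; input: 15,000 cells per well; doses: test compound given as first of three sequential additions; schedule: overnight plating before 1 h dye loading; technique: Fluo-4 NW calcium-flux fluorescence, kinetic read; evaluation: baseline-normalised fluorescence change ratio, B-scored; control set: plate-wise positive and negative controls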
RGS4 block: inhibitors of human RGS4; HEK293 M3R/RGS4 inducible, Fluo-4 calcium flux; active compounds read high; triggered by carbachol at its EC20; B-score at 10 µM; actives 0.45% (n = 310,000);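 active = B-score, a plate-corrected calcium signal, over three deviations above library mean, with baseline fluorescence within five deviations of library mean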;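 note: RGS4 expression induced by doxycycline in cells with stable M3 receptor; B-score is computed from the integrated fluorescence ratio over baseline after carbachol; higher B-score means a larger calcium signal and so more RGS4 inhibition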
Target sequence (P49798 whole entry, looked up): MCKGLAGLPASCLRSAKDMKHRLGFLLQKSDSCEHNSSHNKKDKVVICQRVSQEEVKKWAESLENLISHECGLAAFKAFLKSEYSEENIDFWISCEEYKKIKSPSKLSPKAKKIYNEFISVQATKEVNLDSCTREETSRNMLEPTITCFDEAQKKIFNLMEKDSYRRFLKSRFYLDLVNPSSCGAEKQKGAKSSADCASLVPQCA
RGS4 act: RGS4 potentiation or activation. B-score at 10 µM. HEK293 M3R/inducible RGS4, carbachol calcium flux Fluo4; active compounds read low. actives 0.92% (n = 310,000);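 active = B-score of the integrated calcium signal more than 4 SD below the library mean, with starting fluorescence not abnormally high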;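 note: negative B-score means reduced calcium response which marks RGS4 activation or potentiation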
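Also added: carbachol at ECmax as muscarinic agonist stimulus; Assay system: HEK293 cells with stable M3R and inducible RGS4; Timing: overnight RGS4 induction, 30 min dye load 37 °C, 20 min compound RT; Measured by: Fluo4-AM (2 µM) calcium-flux fluorescence, kinetic read.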
MrgX1 antag conf: confirmation of human MrgX1 receptor antagonists. actives 19% (n = 2,300). remaining BAM8-22 calcium response % of control (active compounds read low), % at 10 µM. AID 602420. MrgX1-HEK293, BAM8-22 calcium flux, Fluo-4; active compounds read low. shares compounds with MrgX1 antag;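 active = remaining agonist calcium response no higher than 100% minus 3 SD of agonist-only control wells, with starting fluorescence near control levels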;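 note: agonist BAM8-22 given at a near maximal EC90 to ECmax level; peak minus minimum fluorescence divided by baseline after agonist addition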
HEK293 Ca flux: activity in parental HEK293 cells lacking MrgX1; shares compounds with MrgX1 antag; fluorescence ratio F(max-min)/F0 at 10 µM; Fluo-4 calcium fluorescence, FDSS; actives 2% (n = 4,000);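 active = duplicate-averaged calcium fluorescence ratio at least three times the standard deviation of buffer wells, a nonspecific response in parental cells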
HEK293 Ca counter: activity in parental HEK293 cells without MrgX1. shares compounds with MrgX1 antag. AID 624114. actives 0.4% (n = 4,000). fluorescence ratio F(max-min)/F0 at 10 µM. parental HEK293 calcium flux, Fluo-4 fluorescence ratio; active compounds read high;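 active = calcium fluorescence ratio, averaged over duplicates, at least 3 SD of the buffer-well ratio, meaning a nonspecific response in receptor-free cells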;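 note: untransfected parental HEK293 lacking MrgX1 used as counterscreen for MrgX1 allosteric activators; fluorescence change taken during the second addition on a kinetic imager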
HEK293 Ca cntr2: activity in parental HEK293 cells lacking MrgX1 receptor; shares compounds with MrgX1 antag; Fluo-4 calcium fluorescence (FDSS); active compounds read high; fluorescence ratio F(max-min)/F0 at 10 µM; actives 8.7% (n = 4,000);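 active = calcium fluorescence ratio at least three times the spread of buffer wells, meaning a non-specific response in parental cells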
* marks the source's active call; other numbers are inactive results; i = inactive; . = not tested or not shown.

SMILES	MrgX1 antag	MrgX1 PAM	MrgX1 ag	RGS4 block	RGS4 act	MrgX1 antag conf	HEK293 Ca flux	HEK293 Ca counter	HEK293 Ca cntr2
Cc1cc(N2CCN(c3ccccc3)CC2)n2cc(-c3ccccc3)nc2n1	i	i	i	i	i	.	.	.	.
O=C(CNS(=O)(=O)c1ccc([N+](=O)[O-])cc1)N/N=C/c1ccc(O)cc1O	-12.8*	i	i	i	i	40.5%*	i	63.1*	i
O=C(NCc1cccc2[nH]ccc12)C1CCC(=O)N(CCc2ccccc2)C1 (stereo unspecified)	i	i	i	i	i	.	.	.	.
CCOC(=O)C1CCCN(C(=O)Cc2ccc(OC)c(OC)c2)C1 (stereo unspecified)	-4.84*	i	i	i	i	i	i	i	i
COc1ccc(CCNC(=O)c2ccc(OC)c(OC)c2)cc1OC	-6.76*	i	i	i	i	i	i	i	i
CCOCCCNS(=O)(=O)c1ccccc1	i	i	i	i	i	.	.	.	.
O=C(Nc1cccc(O)c1)c1cc(S(=O)(=O)N2CCCC2)ccc1Cl	-5.11*	i	i	i	i	i	i	i	i
COc1cc(C(=O)NCC2CCCN2S(=O)(=O)c2cccs2)cc(OC)c1OC (stereo unspecified)	-7.74*	i	i	i	i	i	i	i	i
CCCn1c(=O)c2c(nc3n2CCCN3CCc2ccc(OC)c(OC)c2)n(C)c1=O	-4.76*	i	i	i	i	i	i	i	i
COc1ccc(Br)cc1CN(C)C(=O)c1ccccc1OCc1c(C)noc1C	i	i	i	i	i	.	.	.	.
COc1cc(NC(=O)c2ccccc2-c2ccccc2)cc(OC)c1OC	i	i	i	i	i	.	.	.	.
Cc1cc(C)cc(N2C(=O)C3CC=CCC3C2=O)c1 (stereo unspecified)	-5.22*	i	i	i	i	i	i	i	i
Cc1c(C(=O)NCCC2=CCCCC2)sc2ncnc(N3CCCCC3C)c12 (stereo unspecified)	i	i	i	i	i	.	.	.	.
O=C(Nc1cccnc1)c1cccc(S(=O)(=O)N2CCCCC2)c1	-6.41*	i	i	i	i	i	i	i	i
COC(=O)c1cc(NC(=O)c2ccc(-c3ccccc3)cc2)ccc1Cl	-8.14*	i	i	i	i	i	i	i	i
CCn1c(=O)[nH]c2cc(C(=O)Nc3cc(C)cc(C)c3)ccc2c1=O	-5.06*	i	i	i	i	82.3%*	i	i	i
CC1(C)C2CCC(C2)C1(C)NC(=O)CN1CCOCC1 (stereo unspecified)	-10.1*	i	i	.	.	i	i	i	i
COc1ccc(-c2noc(CSc3nc(N)c(-c4ccccc4)c(=O)[nH]3)n2)cc1	-7.15*	i	i	i	i	75.2%*	i	i	i
O=C(COc1ccccc1)Nc1cccc(-c2nc3cc4ccccc4cc3[nH]2)c1	-5.08*	i	i	i	i	77.8%*	i	i	i
O=C(NCc1ccc(F)cc1)C(c1ccccc1)N(CC1CCCO1)C(=O)Cn1nnc2ccccc21 (stereo unspecified)	i	i	i	i	i	.	.	.	.
CN(CCCOc1ccccc1Br)Cc1ccccc1	-6.01*	i	i	i	i	i	i	i	i
CC1=Nc2ccccc2/C1=C/c1nc(-c2ccc(C)s2)oc1O	-6.14*	i	i	i	i	56.7%*	i	i	i
CCN(CC)S(=O)(=O)c1ccc(C(=O)Nc2cc3oc4ccccc4c3cc2OC)cc1	-6.76*	i	i	i	i	i	i	i	i
O=S(=O)(Cc1cc(NCc2ccccc2)nc(-c2ccccn2)n1)c1ccccc1	-5.65*	i	i	i	i	85.6%*	i	i	i
Cc1cc(C(=O)OCC(=O)NCc2ccc(Cl)cc2)c(C)o1	i	i	i	i	i	.	.	.	.
SMILES	MrgX1 antag	MrgX1 PAM	MrgX1 ag	RGS4 block	RGS4 act	MrgX1 antag conf	HEK293 Ca flux	HEK293 Ca counter	HEK293 Ca cntr2
COC(=O)COc1cccc2c(=O)n(CC(=O)N3CCCc4ccccc43)ccc12	-8.94*	i	i	i	i	i	i	i	i
COC(CNC(=O)CCc1c(C)nc2c(c(C)nn2-c2ccc(C)cc2)c1C)OC	i	i	i	i	i	.	.	.	.
CCCOc1ccc(/C=C/c2[nH]c(=O)[nH]c(=O)c2[N+](=O)[O-])cc1OCC	i	i	i	i	i	.	.	.	.
Cc1ccc(C(=O)NCC(c2ccc(F)cc2)N2CCOCC2)cc1 (stereo unspecified)	i	i	i	i	i	.	.	.	.
CCCCCCCNC(=O)CN1C(=O)CSc2ccc(S(=O)(=O)N3CCOCC3)cc21	i	i	i	i	i	.	.	.	.
CCCCCN1CC(=O)N2Cc3[nH]c4ccccc4c3C[C@H]2C1=O	-19*	i	i	i	i	i	i	i	i
Cc1nn(-c2ccccc2)c2c1C(c1ccc(Cl)cc1)N(c1ccccc1)C(=O)N2 (stereo unspecified)	i	i	i	i	i	.	.	.	.
COc1ccc(S(=O)(=O)NC(C)C(=O)NCCN2CCOCC2)cc1Cl (stereo unspecified)	i	i	i	i	i	.	.	.	.
CC(C)CCn1c(N2CCc3ccccc3C2)nc2c1c(=O)[nH]c(=O)n2C	-5.03*	i	i	i	i	i	i	i	i
CC1=C(C(=O)Nc2ccccc2)C(c2ccco2)C(C#N)=C(SCC(=O)OC(C)C)N1 (stereo unspecified)	-11.2*	i	i	i	i	i	i	i	i
CC(C)(C)n1nnnc1C(c1cccnc1)N1CCN(c2cccc(C(F)(F)F)c2)CC1 (stereo unspecified)	i	i	i	i	i	.	.	.	.
COc1ccc(/C=N/n2c(C)nnc2C)c(OC)c1	i	i	i	i	i	.	.	.	.
C=CCn1c(N2CCCC2)nc2c1c(=O)[nH]c(=O)n2C	-8.69*	i	i	i	i	i	i	i	i
